Experimental data: ChEMBL document CHEMBL2034866, “Design, synthesis and biological evaluation of a novel series of 1,3,4-oxadiazole bearing N-methyl-4-(trifluoromethyl)phenyl pyrazole moiety as cytotoxic agents” (Eur J Med Chem, 2012)

How the values were obtained:
[1] = Cytotoxicity against mouse EAC cells after 24 hrs by MTT assay; assay type: functional, cell-based; details: Ehrlich
Summary of the method: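 Mouse Ehrlich ascites tumour cells were given at least one in vitro passage before use, then plated at 10⁴ cells/well with 24 h attachment. Compounds in 0.1% DMSO/medium were tested at 1–100 for 24 h against vehicle controls. MTT (1 mg/mL) was applied for 4 h at 37 °C, formazan dissolved in DMSO and A540 read. Done in triplicate; % cytotoxicity was taken relative to control and blank absorbances.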

[2] = system: MCF7; test: Cytotoxicity against human MCF7 cells after 24 hrs by MTT assay; assay type: functional, cell-based; details: for IC50: MCF7, 24 h
Summary of the method: (§1)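 Exponentially growing cells were seeded at 10⁴ cells/well and allowed to attach for 24 h. Compounds were dissolved in 0.1% DMSO, diluted in medium and added across 1–100 for 24 h; controls received medium with 0.1% DMSO. MTT (1 mg/mL) was added for 4 h at 37 °C, formazan was solubilised in DMSO and A540 read. Assays were run in triplicate, with % cytotoxicity calculated from control-, blank- and test-well absorbances.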

[3] = system: A549; test: Cytotoxicity against human A549 cells after 24 hrs by MTT assay; assay type: functional, cell-based; details: A549, 24 h; summary of the method: as §1
[4] = system: MCF7; test: Cytotoxicity against human MCF7 cells at 1 to 50 uM by MTT assay; assay type: functional, cell-based; details: TDE = time-dependent effect
Summary of the method: (§2)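 Time-course MTT: MCF-7 cells were seeded at 5 × 10³ cells/well and exposed to compounds at 1–50. % cytotoxicity and IC50 were determined at 24, 48 and 72 h using MTT read-out at 540 nm. Each experiment was performed independently three times and reported as mean ± SD.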

[5] = system: MCF7; test: Cytotoxicity against human MCF7 cells after 48 hrs by MTT assay; assay type: functional, cell-based; details: MCF7, 48 h; summary of the method: as §2
[6] = system: MCF7; test: Cytotoxicity against human MCF7 cells after 72 hrs by MTT assay; assay type: functional, cell-based; details: MCF7, 72 h; summary of the method: as §2
[7] = system: MCF7; test: Ratio of IC50 for human MCF7 cells after 24 hrs to IC50 for human MCF7 cells after 48 hrs by MTT assay; assay type: functional
Summary of the method: (§3)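 MCF-7 cells at 5 × 10³ cells/well were treated with compounds at 1–50, and MTT IC50 values were determined at 24, 48 and 72 h (three independent experiments, mean ± SD). The fold reduction is the 24 h IC50 divided by the 48 h or 72 h IC50.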

[8] = system: MCF7; test: Ratio of IC50 for human MCF7 cells after 24 hrs to IC50 for human MCF7 cells after 72 hrs by MTT assay; assay type: functional; summary of the method: as §3

Compound	IC50 [1]	IC50 [2]	IC50 [3]	Activity [4]	IC50 [5]	Activity [2]	IC50 [6]	Ratio IC50 [7]	Ratio IC50 [8]
Cn1nc(-c2ccc(C(F)(F)F)cc2)cc1-c1nnc(SCc2c(F)cccc2F)o1	38.5 µM	46.2 µM	72.2 µM						
Cn1nc(-c2nnc(SCc3ccc(Cl)c(Cl)c3)o2)cc1-c1ccc(C(F)(F)F)cc1	46.2 µM	27.2 µM	44.2 µM						
COc1cccc2c1C(=O)c1c(O)c3c(c(O)c1C2=O)C[C@@](O)(C(=O)CO)C[C@@H]3O[C@H]1C[C@H](N)[C@H](O)[C@H](C)O1 [DOXORUBICIN]			3.28 µM						
Cn1nc(-c2ccc(C(F)(F)F)cc2)cc1-c1nnc(SCc2cccc(Cl)c2Cl)o1	56.5 µM	60.2 µM	84.2 µM						
Cn1nc(-c2nnc(SCc3cccc(Cl)c3Cl)o2)cc1-c1ccc(C(F)(F)F)cc1	36.8 µM	32.2 µM	54.3 µM						
Cn1nc(-c2nnc(S)o2)cc1-c1ccc(C(F)(F)F)cc1	68.2 µM	> 100 µM							
Cn1nc(-c2nnc(SCc3ccc(C(F)(F)F)cc3)o2)cc1-c1ccc(C(F)(F)F)cc1	20.5 µM	15.5 µM	29.2 µM	tde	8.86 µM	Dose-dependent effect	5.25 µM	1.75	2.96
Cn1nc(-c2ccc(C(F)(F)F)cc2)cc1-c1nnc(SCc2cccc([N+](=O)[O-])c2)o1	> 100 µM	> 100 µM							
Cn1nc(-c2ccc(C(F)(F)F)cc2)cc1-c1nnc(SCCc2ccc(F)cc2)o1	39.5 µM	45.4 µM	84.2 µM						
Cn1nc(-c2nnc(SCCOc3ccccc3F)o2)cc1-c1ccc(C(F)(F)F)cc1	25.2 µM	23.1 µM	48.1 µM	tde	19.2 µM	Dose-dependent effect	14.2 µM		
Cn1nc(-c2ccc(C(F)(F)F)cc2)cc1-c1nnc(S)o1	75.3 µM	> 100 µM							
Cn1nc(-c2nnc(SCc3ccc(Cl)cc3F)o2)cc1-c1ccc(C(F)(F)F)cc1	26.2 µM	18.2 µM	48.2 µM	tde	12.2 µM	Dose-dependent effect	9.8 µM		
Cn1nc(-c2ccc(C(F)(F)F)cc2)cc1-c1nnc(SCCOc2ccccc2F)o1	35.1 µM	33.3 µM	68.1 µM						
Cn1nc(-c2nnc(SCCc3ccc(F)cc3)o2)cc1-c1ccc(C(F)(F)F)cc1	29.2 µM	25.2 µM	39 µM	tde	21.1 µM	Dose-dependent effect	18.1 µM		
Cn1nc(-c2nnc(SCc3cccc([N+](=O)[O-])c3)o2)cc1-c1ccc(C(F)(F)F)cc1	> 100 µM	> 100 µM							
Cn1nc(-c2ccc(C(F)(F)F)cc2)cc1-c1nnc(SCc2ccc(C(F)(F)F)cc2)o1	27.2 µM	27.1 µM	39.8 µM						
Cn1nc(-c2nnc(SCc3c(F)cccc3F)o2)cc1-c1ccc(C(F)(F)F)cc1	28.2 µM	26.2 µM	38 µM	tde	20.5 µM	Dose-dependent effect	16.2 µM		
